ChEMBL document CHEMBL1158118, “Decaspirones F-I, bioactive secondary metabolites from the saprophytic fungus Helicoma viridis” (2006)
The source made the active and inactive calls. The rule behind the calls is not given here.

Columns and labels:
Pseudomonas aeruginosa = assay: Antibacterial activity against […] Pseudomonas aeruginosa ATCC 27853 at 100 ug/disk by standard disk assay; format: functional; details: read-out: IZ
In short: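 Disk diffusion on agar; compounds loaded onto 6 mm paper disks at 100 µg/disk and placed on the plate surface. Plates incubated at 37 °C for 24 h, then zone of inhibition recorded in mm. Ciprofloxacin at 100 µg/disk served as reference.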

Staphylococcus aureus = assay: Antibacterial activity against Staphylococcus aureus ATCC 6538 at 100 ug/disk by standard disk assay; format: functional, organism-based
In short: (§1)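 Test compound loaded onto 6 mm paper disks at 100 µg/disk and laid on the agar surface. Plates incubated at 37 °C for 24 h, then scored for a zone of inhibition.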

Streptococcus mutans = assay: Antibacterial activity against Streptococcus mutans ATCC 25175 at 100 ug/disk by standard disk assay; format: functional, organism-based; in short: as §1
Enterococcus faecalis = assay: Antibacterial activity against Enterococcus faecalis ATCC 19433 at 100 ug/disk by standard disk assay; format: functional, organism-based; in short: as §1
Micrococcus luteus = assay: Antibacterial activity against Sarcina lutea CMCC B28001 at 100 ug/disk by standard disk assay; format: functional, organism-based; in short: as §1
Geotrichum candidum = assay: Antifungal activity against Geotrichum candidum AS2.498 at 100 ug/disk by standard disk assay; format: functional, organism-based
In short: (§2)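 Paper disks (6 mm diameter) carrying 100 µg of test compound placed on the agar surface. Plates kept at 25 °C for 48 h and checked for a zone of inhibition.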

Candida albicans = assay: Antifungal activity against Candida albicans ATCC 10231 at 100 ug/disk by standard disk assay; format: functional, organism-based; in short: as §2
Aspergillus fumigatus = assay: Antifungal activity against Aspergillus fumigatus ATCC 10894 at 100 ug/disk by standard disk assay; format: functional, organism-based; in short: as §2
Lactococcus lactis = assay: Antibacterial activity against Lactococcus lactis PCM 2379 at 100 ug/disk by standard disk assay; format: functional; details: read-out: IZ; in short: as §1

With `O[C@H]1[C@@H]2[C@H]([C@@H](O)C=CC23Oc2cccc4cccc(c24)O3)[C@@H](O)C[C@@H]1O` [DECASPIRONE H] the zone of inhibition at 100 µg/disc (Pseudomonas aeruginosa) was 8 mm, the Activity (Staphylococcus aureus) was “inactive” and the Activity (Streptococcus mutans) was “inactive”. For the same compound, the Activity (Enterococcus faecalis) was “inactive”, the Activity (Micrococcus luteus) was “inactive” and the Activity (Geotrichum candidum) was “inactive”. For the same compound, the Activity (Candida albicans) was “inactive” and the Activity (Aspergillus fumigatus) was “inactive”.

`O[C@@H]1C=C[C@H](O)[C@@H]2[C@@H]1C1(C=C[C@@H]2O)Oc2cccc3cccc(c23)O1` [DECASPIRONE F] was tested, and the zone of inhibition at 100 µg/disc (Pseudomonas aeruginosa) was 8 mm, the Activity (Staphylococcus aureus) was “inactive” and the Activity (Streptococcus mutans) was “inactive”. The Activity (Enterococcus faecalis) was “inactive”, the Activity (Micrococcus luteus) was “inactive” and the Activity (Geotrichum candidum) was “inactive”. The Activity (Candida albicans) was “inactive” and the Activity (Aspergillus fumigatus) was “inactive”.

`O=C1CCC(O)c2c(Oc3cccc4cccc(O)c34)cccc21` (centres undefined) [DECASPIRONE I] was tested, and the zone of inhibition at 100 µg/disc (Pseudomonas aeruginosa) was 8 mm, the Activity (Staphylococcus aureus) was “inactive” and the Activity (Streptococcus mutans) was “inactive”. For the same compound, the Activity (Enterococcus faecalis) was “inactive”, the Activity (Micrococcus luteus) was “inactive” and the Activity (Geotrichum candidum) was “inactive”. The Activity (Candida albicans) was “inactive” and the Activity (Aspergillus fumigatus) was “inactive”.

`O=C1CC[C@@H](O)[C@@H]2[C@@H]1[C@@H](O)C=CC21Oc2cccc3cccc(c23)O1` [DECASPIRONE G] was tested, and the zone of inhibition at 100 µg/disc (Pseudomonas aeruginosa) was 8 mm, the zone of inhibition at 100 µg/disc (Lactococcus lactis) was 12 mm and the Activity (Staphylococcus aureus) was “inactive”. For the same compound, the Activity (Streptococcus mutans) was “inactive”, the Activity (Enterococcus faecalis) was “inactive” and the Activity (Micrococcus luteus) was “inactive”. The Activity (Geotrichum candidum) was “inactive”, the Activity (Candida albicans) was “inactive” and the Activity (Aspergillus fumigatus) was “inactive”.

In the case of `O=C(O)c1cn(C2CC2)c2cc(N3CCNCC3)c(F)cc2c1=O` [CIPROFLOXACIN], the zone of inhibition at 100 µg/disc (Pseudomonas aeruginosa) is reported as 22 mm.
